Measurements published in PMC12823633 (Cancer Chemotherapy and Pharmacology, 2026).

How the values were obtained:
[1] = Adverse events, DDI evaluation period; format: in vivo, human (patients with solid tumors)
CYP3A4 = conditions: human, plasma, oral, 2.5 mg
CYP2C8 [2] = molecular target: T1, CYP2C8 (Homo sapiens, UniProt P10632); experiment: Clinical DDI: pioglitazone plasma PK with and without TAS-115; conditions: oral, 15 mg
T1 sequence (P10632 1-490): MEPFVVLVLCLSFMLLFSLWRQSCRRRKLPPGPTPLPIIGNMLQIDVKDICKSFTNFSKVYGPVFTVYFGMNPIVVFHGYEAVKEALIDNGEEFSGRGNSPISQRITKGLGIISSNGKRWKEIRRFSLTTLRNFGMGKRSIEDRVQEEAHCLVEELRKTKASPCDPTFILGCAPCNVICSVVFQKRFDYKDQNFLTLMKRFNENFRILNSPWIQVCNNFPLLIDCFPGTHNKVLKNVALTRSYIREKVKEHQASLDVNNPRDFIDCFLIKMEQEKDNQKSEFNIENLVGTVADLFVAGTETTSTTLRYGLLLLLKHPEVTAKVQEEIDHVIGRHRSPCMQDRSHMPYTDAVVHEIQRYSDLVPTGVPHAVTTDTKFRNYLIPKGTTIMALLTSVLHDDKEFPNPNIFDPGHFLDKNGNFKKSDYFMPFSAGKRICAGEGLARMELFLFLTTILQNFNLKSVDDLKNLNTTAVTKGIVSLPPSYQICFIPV

solid tumors = experiment: Anti-tumor efficacy, continuous administration period; format: in vivo, human (patients with solid tumors)
In short: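 Open-label single-arm multicenter study in Japan. Test compound 250 mg given orally, fasted, on 5 consecutive days from Day 1 of repeated 21-day cycles (2 days off), until discontinuation. Investigator-assessed per RECIST 1.1. ORR is the % with best response CR/PR; DCR is the % with CR/PR/SD. OS in osteosarcoma runs from enrollment to death from any cause, censored at the last recorded follow-up or observation.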

CYP3A = conditions: time-dependent inhibition; ref unpublished inhouse data; cited from earlier work
[3] = TAS-115 trough plasma concentrations; format: in vivo, human (patients with solid tumors)
CYP2C19 = conditions: read-out: IC50, reversible inhibition; ref unpublished inhouse data; cited from earlier work
CYP2C9 = conditions: read-out: IC50, reversible inhibition; ref unpublished inhouse data; cited from earlier work
CYP2C8 [4] = conditions: read-out: IC50, reversible inhibition; ref unpublished inhouse data; cited from earlier work
[5] = Adverse events, continuous administration period; format: in vivo, human (patients with solid tumors)
CYP2B6 = conditions: read-out: IC50, reversible inhibition; ref unpublished inhouse data; cited from earlier work
[6] = After Administration of TAS-115, DDI period (N=18)
[7] = Before Administration of TAS-115 (N=18)
[8] = Entire DDI Evaluation Period (N=18)
[9] = All patients (N=16), efficacy-evaluable
[10] = Continuous Administration Period (N=18)
[11] = continuous administration period

## Cc1ncc2n1-c1ccc(Cl)cc1C(c1ccccc1F)=NC2 [Midazolam, midazolam, reference compound]
[1]; [6]
  Any >=Grade 3 TRAEs Related to Midazolam: 0 (0.0) N (%)
  Any TRAEs Related to Midazolam: 0 (0.0) N (%)
[1]; [7]
  Any >=Grade 3 TRAEs Related to Midazolam: 0 (0.0) N (%)
  Any TRAEs Related to Midazolam: 0 (0.0) N (%)
[1]; [8]
  Any >=Grade 3 TRAEs Related to Midazolam: 0 (0.0) N (%)
  Any TRAEs Related to Midazolam: 0 (0.0) N (%)
CYP3A4
  AUC(0-inf): 56.8 ng·h/mL
  AUC(0-t): 55.5 ng·h/mL
  Cmax: 21.9 ng/mL

## CCc1ccc(CCOc2ccc(CC3SC(=O)NC3=O)cc2)nc1 (stereo not drawn) [Pioglitazone, pioglitazone, reference compound]
CYP2C8 [2]
  AUC(0-inf): 7710 ng·h/mL
  AUC(0-t): 6340 ng·h/mL
  Cmax: 635 ng/mL
[1]; [6]
  Any >=Grade 3 TRAEs Related to Pioglitazone: 0 (0.0) N (%)
  Any TRAEs Related to Pioglitazone: 0 (0.0) N (%)
[1]; [7]
  Any >=Grade 3 TRAEs Related to Pioglitazone: 0 (0.0) N (%)
  Any TRAEs Related to Pioglitazone: 1 (5.6) N (%)
[1]; DDI evaluation period, pioglitazone administered before TAS-115
  TRAE (Grade 1 diarrhoea) related to pioglitazone: one patient
[1]; [8]
  Any >=Grade 3 TRAEs Related to Pioglitazone: 0 (0.0) N (%)
  Any TRAEs Related to Pioglitazone: 1 (5.6) N (%)

## CNC(=O)c1cc2c(Oc3ccc(NC(=S)NC(=O)Cc4ccccc4)cc3F)ccnc2cc1OC [TAS-115, pamufetinib]
Solid tumors; [9]
  CR: 0 (0.0) N (%)
  Disease control rate (CR+PR+SD): 6 (37.5) N (%)
  PD: 10 (62.5) N (%)
  PR: 1 (6.3) N (%)
  Progression-free survival, Censored: 2 (12.5) N (%)
  Progression-free survival, Event: 14 (87.5) N (%)
  Progression-free survival, Median: 2.1 month
  Response rate (CR+PR): 1 (6.3) N (%)
Solid tumors; Osteosarcoma (N=4)
  CR: 0 (0.0) N (%)
  Disease control rate (CR+PR+SD): 2 (50.0) N (%)
  Overall survival, Censored: 1 (25.0) N (%)
  Overall survival, Event: 3 (75.0) N (%)
  Overall survival, Median: 13.8 month
  PD: 2 (50.0) N (%)
  PR: 1 (25.0) N (%)
  Progression-free survival, Censored: 0 (0.0) N (%)
  Progression-free survival, Event: 4 (100.0) N (%)
  Progression-free survival, Median: 7.0 month
  Response rate (CR+PR): 1 (25.0) N (%)
Solid tumors; patients with solid tumors, 16 evaluable
  DCR: 37.5%
CYP3A
  concentration of the inhibitor required to achieve 50% of the maximum inactivation rate: 28.5 µmol/L
  maximum inactivation rate constant: 0.0650 min⁻¹
[3]; Day 4, 250 mg once daily oral
  trough plasma concentration, arithmetic mean (standard deviation): 834.5 (318.68) ng/mL
[3]; Day 5, 250 mg once daily oral
  trough plasma concentration, arithmetic mean (standard deviation): 881.6 (378.03) ng/mL
[3]; human, plasma, po, 250 mg
  concentration at 24 h: 576 ng/mL
CYP2C19
  IC50: 4.23 µM
CYP2C9
  IC50: 2.03 µM
[1]; [6]
  Any >=Grade 3 TEAEs: 2 (11.1) N (%)
  Any >=Grade 3 TRAEs: 1 (5.6) N (%)
  Any >=Grade 3 TRAEs Related to TAS-115: 1 (5.6) N (%)
  Any SAEs: 0 (0.0) N (%)
  Any TEAEs: 15 (83.3) N (%)
  Any TEAEs Leading to Death: 0 (0.0) N (%)
  Any TEAEs Leading to Discontinuation of Study Medication: 0 (0.0) N (%)
  Any TEAEs Leading to Dose Interruption of TAS-115: 0 (0.0) N (%)
  Any TEAEs Leading to Dose Reduction of TAS-115: 0 (0.0) N (%)
  Any TRAEs: 15 (83.3) N (%)
  Any TRAEs Leading to Death: 0 (0.0) N (%)
  Any TRAEs Leading to Discontinuation of Study Medication: 0 (0.0) N (%)
  Any TRAEs Related to TAS-115: 14 (77.8) N (%)
  Any TRAEs Related to TAS-115 Leading to Dose Interruption of TAS-115: 0 (0.0) N (%)
  Any TRAEs Related to TAS-115 Leading to Dose Reduction of TAS-115: 0 (0.0) N (%)
  Any Treatment-Related SAEs: 0 (0.0) N (%)
[1]; DDI evaluation period
  Grade 3 or higher TRAE (anaemia) attributed to TAS-115: one patient
  patients reporting TEAEs: 83.3%
  patients with TRAEs: 83.3%
  patients with TRAEs related to TAS-115: 14 patients
[1]; DDI evaluation period, anemia and lipase increased
  patients with TEAEs of ≥ Grade 3: 11.1%
[1]; [8]
  Any >=Grade 3 TEAEs: 2 (11.1) N (%)
  Any >=Grade 3 TRAEs: 1 (5.6) N (%)
  Any >=Grade 3 TRAEs Related to TAS-115: 1 (5.6) N (%)
  Any SAEs: 0 (0.0) N (%)
  Any TEAEs: 15 (83.3) N (%)
  Any TEAEs Leading to Death: 0 (0.0) N (%)
  Any TEAEs Leading to Discontinuation of Study Medication: 0 (0.0) N (%)
  Any TEAEs Leading to Dose Interruption of TAS-115: 0 (0.0) N (%)
  Any TEAEs Leading to Dose Reduction of TAS-115: 0 (0.0) N (%)
  Any TRAEs: 15 (83.3) N (%)
  Any TRAEs Leading to Death: 0 (0.0) N (%)
  Any TRAEs Leading to Discontinuation of Study Medication: 0 (0.0) N (%)
  Any TRAEs Related to TAS-115: 14 (77.8) N (%)
  Any TRAEs Related to TAS-115 Leading to Dose Interruption of TAS-115: 0 (0.0) N (%)
  Any TRAEs Related to TAS-115 Leading to Dose Reduction of TAS-115: 0 (0.0) N (%)
  Any Treatment-Related SAEs: 0 (0.0) N (%)
CYP2C8 [4]
  IC50: 0.563 µM
[5]; [10]
  Any >=Grade 3 TEAEs: 8 (44.4) N (%)
  Any >=Grade 3 TRAEs Related to TAS-115: 6 (33.3) N (%)
  Any SAEs: 5 (27.8) N (%)
  Any TEAEs: 18 (100.0) N (%)
  Any TEAEs Leading to Death: 0 (0.0) N (%)
  Any TEAEs Leading to Discontinuation of Study Medication: 1 (5.6) N (%)
  Any TEAEs Leading to Dose Interruption of TAS-115: 10 (55.6) N (%)
  Any TEAEs Leading to Dose Reduction of TAS-115: 1 (5.6) N (%)
  Any TRAEs Leading to Death: 0 (0.0) N (%)
  Any TRAEs Leading to Discontinuation of Study Medication: 1 (5.6) N (%)
  Any TRAEs Related to TAS-115: 17 (94.4) N (%)
  Any TRAEs Related to TAS-115 Leading to Dose Interruption of TAS-115: 9 (50.0) N (%)
  Any TRAEs Related to TAS-115 Leading to Dose Reduction of TAS-115: 1 (5.6) N (%)
  Any Treatment-Related SAEs: 2 (11.1) N (%)
[5]; [11]
  Grade 3 rash maculo-papular leading to discontinuation of TAS-115: One patient
  TEAE blood creatine phosphokinase (CK) increased: 27.8%
  TRAE of ≥ Grade 3 related to TAS-115: anaemia: 11.1%
  TRAE related to TAS-115: alanine aminotransferase increased: 33.3%
  TRAE related to TAS-115: anemia: 27.8%
  TRAE related to TAS-115: aspartate aminotransferase increased: 55.6%
  TRAE related to TAS-115: blood CK increased: 27.8%
  TRAE related to TAS-115: platelet count decreased: 22.2%
  TRAE related to TAS-115: rash: 22.2%
  criteria for severe drug-induced liver injury (Hy’s law): No criteria for severe drug-induced liver injury (Hy’s law) were met
  patients reporting TEAEs: 100%
  patients requiring dose interruption by AEs: 55.6%
  patients requiring dose reduction due to AEs related to TAS-115: 5.6%
  patients with SAEs: 27.8%
  patients with TEAEs of ≥ Grade 3: 44.4%
  patients with TRAEs of ≥ Grade 3 related to TAS-115: 33.3%
  patients with TRAEs related to TAS-115: 94.4%
[5]; continuous administration period or within 30 days following discontinuation
  deaths: No deaths occurred
CYP2B6
  IC50: 6.03 µM
